From ChEMBL document CHEMBL4014306, “Pyrazolopyrimidines as Potent Stimulators for Transient Receptor Potential Canonical 3/6/7 Channels” (J Med Chem, 2017)
Calls of active or inactive are those of the source. No cut-off for these calls is given here.

Columns and labels:
Format in all cases: cell-based
[1] = biological target: T1, Short transient receptor potential channel 3 (Homo sapiens) (UniProt Q13507); test: Agonist activity at human TRPC3 expressed in HEK293 cells assessed as induction of membrane depolarization measured for 2.5 mins in presence of 0.5 mM Ca2+ by FLIPR membrane potential dye-based fluorescence assay
T1 sequence (whole entry): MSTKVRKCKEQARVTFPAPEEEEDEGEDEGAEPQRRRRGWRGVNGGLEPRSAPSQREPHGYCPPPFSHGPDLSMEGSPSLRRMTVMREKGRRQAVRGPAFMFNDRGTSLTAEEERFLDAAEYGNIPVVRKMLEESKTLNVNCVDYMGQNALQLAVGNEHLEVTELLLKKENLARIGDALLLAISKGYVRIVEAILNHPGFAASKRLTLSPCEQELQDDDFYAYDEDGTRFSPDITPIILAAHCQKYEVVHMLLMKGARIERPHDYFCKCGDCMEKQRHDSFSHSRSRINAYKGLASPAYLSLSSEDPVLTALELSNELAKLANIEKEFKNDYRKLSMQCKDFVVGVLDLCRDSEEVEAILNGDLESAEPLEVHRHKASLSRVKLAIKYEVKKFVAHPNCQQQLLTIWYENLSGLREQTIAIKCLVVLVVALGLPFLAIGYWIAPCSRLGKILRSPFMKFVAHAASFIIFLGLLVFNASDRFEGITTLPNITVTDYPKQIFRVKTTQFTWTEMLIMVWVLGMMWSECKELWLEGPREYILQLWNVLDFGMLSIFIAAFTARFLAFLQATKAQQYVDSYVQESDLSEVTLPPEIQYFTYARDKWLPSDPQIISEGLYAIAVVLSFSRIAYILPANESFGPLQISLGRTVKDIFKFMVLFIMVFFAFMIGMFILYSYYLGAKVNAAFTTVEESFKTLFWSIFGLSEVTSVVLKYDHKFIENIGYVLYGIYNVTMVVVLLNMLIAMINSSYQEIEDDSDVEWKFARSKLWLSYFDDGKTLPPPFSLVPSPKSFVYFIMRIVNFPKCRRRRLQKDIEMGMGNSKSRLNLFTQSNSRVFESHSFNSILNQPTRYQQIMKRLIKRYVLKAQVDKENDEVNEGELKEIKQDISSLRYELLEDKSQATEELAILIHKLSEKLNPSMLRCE
Outline: (§1)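 HEK293 cells stably expressing human TRPC3, run on a FlexStation at 32 °C. Loaded with FMP dye, or Fluo-type Ca2+ dye with 2 mM probenecid. Extracellular NaCl/HEPES saline, pH 7.4, with 2 mM Ca2+ (standard) or 0.5 mM Ca2+. Read as F/F0. In 0.5 mM Ca2+, FMP EC50 from a Hill fit, n = 6.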

[2] = biological target: T2, Short transient receptor potential channel 7 (Homo sapiens) (UniProt Q9HCX4); test: (§2) Agonist activity at human TRPC7 receptor expressed in HEK293 cells assessed as induction of channel current in presence of 0.1 mM Ca2+ by whole cell patch-clamp method
T2 sequence (whole entry): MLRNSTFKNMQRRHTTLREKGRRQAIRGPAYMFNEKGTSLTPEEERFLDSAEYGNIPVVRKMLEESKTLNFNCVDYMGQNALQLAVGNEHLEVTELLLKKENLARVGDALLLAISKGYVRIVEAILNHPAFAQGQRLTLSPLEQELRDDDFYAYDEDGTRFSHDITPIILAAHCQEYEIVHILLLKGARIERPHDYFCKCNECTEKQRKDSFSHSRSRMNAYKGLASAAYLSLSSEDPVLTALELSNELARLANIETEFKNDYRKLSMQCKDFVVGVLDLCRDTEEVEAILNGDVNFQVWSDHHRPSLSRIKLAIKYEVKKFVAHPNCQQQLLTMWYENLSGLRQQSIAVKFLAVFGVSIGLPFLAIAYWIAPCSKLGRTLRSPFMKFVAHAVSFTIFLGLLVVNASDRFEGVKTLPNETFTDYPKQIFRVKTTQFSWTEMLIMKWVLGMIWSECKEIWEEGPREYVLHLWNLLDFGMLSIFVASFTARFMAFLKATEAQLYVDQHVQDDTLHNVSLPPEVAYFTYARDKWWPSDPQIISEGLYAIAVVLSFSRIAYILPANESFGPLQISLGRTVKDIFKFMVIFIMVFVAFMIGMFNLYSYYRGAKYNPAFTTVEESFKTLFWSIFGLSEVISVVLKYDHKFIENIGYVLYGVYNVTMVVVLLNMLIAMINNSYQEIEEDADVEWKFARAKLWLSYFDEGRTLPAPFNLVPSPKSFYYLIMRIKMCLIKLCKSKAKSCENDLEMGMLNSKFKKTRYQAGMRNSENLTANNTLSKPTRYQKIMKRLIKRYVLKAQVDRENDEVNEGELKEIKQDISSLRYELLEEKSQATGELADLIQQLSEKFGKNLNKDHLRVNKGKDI
Outline: (§3)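 Whole-cell voltage clamp on doxycycline-induced stable HEK293 TRPC7 cells. Pipette (mM): 110 CsCl, 10 HEPES, 10 BAPTA, 1 MgCl2, 4.77 CaCl2 (400 nM free Ca2+), pH 7.2. Bath has 0.1 mM CaCl2, and compound is perfused in bath at increasing concentrations. Ramps run from +100 to −100 mV (100 ms) every 1 s from a 0 mV hold.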

[3] = biological target: T3, Short transient receptor potential channel 7 (Homo sapiens, UniProt Q9HCX4); test: as §2; outline: as §3
T3 sequence (Q9HCX4 whole entry): T2 sequence (whole entry)

[4] = biological target: T1, Short transient receptor potential channel 3 (Homo sapiens); test: Agonist activity at human TRPC3 expressed in HEK293 cells assessed as induction of membrane depolarization measured for 2.5 mins in presence of 2 mM Ca2+ by FLIPR membrane potential dye-based fluorescence assay; outline: as §1
Rattus norvegicus [5] = organism: Rattus norvegicus; test: Agonist activity at TRPC6 in rat primary glomerular mesangial cells assessed as increase in intracellular calcium level at 1 uM by Fluo4-AM dye-based fluorescence assay
Outline: (§4)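 Rat glomerular mesangial cells, isolated by graded sieving from male Sprague–Dawley rats, collagenase-digested, cultured in RPMI 1640 with 17% FBS. Grown overnight on coverslips, then loaded with 10 μM Fluo4-AM and 0.02% pluronic F-127 for 1 h at 37 °C in 1 mM Ca2+ saline, pH 7.4. Compound at 1 μM. Confocal imaging, ex 488/em 515 nm, read as F/F0. For the 2-APB condition, 30 μM 2-APB for 2 min beforehand and kept during compound application.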

Rattus norvegicus [6] = organism: Rattus norvegicus; test: Agonist activity at TRPC6 in rat primary glomerular mesangial cells assessed as increase in intracellular calcium level at 1 uM in presence of TRPC inhibitor […] by Fluo4-AM dye-based fluorescence assay; outline: as §4
[7] = Selectivity ratio of EC50 for mouse TRPC6 expressed in HEK293 cells co-expressing Gq11-PLCbeta fused M5 receptor assessed as increase in intracellular calcium level to EC50 for human TRPC3 expressed in HEK293 cells assessed as induction of membrane depolarization in presence of 0.5 mM Ca2+

SMILES: CCOC(=O)N1CCC(c2cc(O)n3nc(C)c(-c4ccc(F)cc4)c3n2)CC1
- Activity [1]: Dose-dependent effect
- Activity [2]: Dose-dependent effect
- EC50 [3]: 1130 nM
- Activity [4]: inactive

SMILES: Cc1nn2c(O)cc(C3CCN(C(=O)OCc4ccccc4)CC3)nc2c1-c1ccc(F)cc1
- Activity (Rattus norvegicus [5]): Active
- Activity (Rattus norvegicus [6]): inactive

SMILES: CCOC(=O)N1CCC(c2cc(O)n3nc(C)c(-c4ccc(C(F)(F)F)cc4)c3n2)CC1
- Ratio EC50 [7]: > 70
